Publication PMC10448641 (ACS Omega, 2023)

Test system: WISH cells
Test: MTT cytotoxicity assay, WISH normal cells
Type: cell-based
Settings: read-out: IC50 ± SD, WISH (Normal cells)
Method in brief: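 Cells obtained from the Egyptian National Cancer Institute and grown in RPMI-1640/DMEM with L-glutamine. Seeded at 5 × 10^4 cells/well in triplicate and treated at 0.1, 1, 10 and 100 μg/mL. Viability read by MTT on the second day with absorbance on a microplate reader. IC50 derived against control-group viability, recorded in triplicate, mean ± SD.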

COc1cccc2c1C(=O)c1c(O)c3c(c(O)c1C2=O)C[C@@](O)(C(=O)CO)C[C@@H]3O[C@H]1C[C@H](N)[C@H](O)[C@H](C)O1 [Doxorubicin]
IC50: 56.5 ± 2.7 µM
